Marks after values point to notes of the source that are not given here.
How the values were obtained:
[1] = system: FXR; conditions: read-out: FXR EC50; in vitro; cited from earlier work
[2] = system: TGR5; conditions: read-out: TGR5 EC50; in vitro; cited from earlier work
[3] = LC/MS/MS determination of compound levels in liver and ileum, 14 d dosing; type: in vivo; conditions: 1-30 mg/kg PO, chow-fed C57Bl6 mice
Procedure, shortened: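 Chow-fed C57Bl6 mice were dosed PO QD with test compounds at 1-30 mg/kg for 14 d. Weighed liver and ileum were bead-homogenised in 7 volumes of 80/20 ACN/HBSS and centrifuged. Supernatant was dried under nitrogen and reconstituted in 60/40 methanol/10 mmol/L ammonium acetate with 25 nmol/L d5-GCA internal standard, then filtered. Analysis used UHPLC-high-resolution MS in negative ESI with a C18 column at 45 °C and matrix-matched quadratic (1/x) calibration.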

[4] = system: FXR target genes; assay: Hepatic and ileal FXR target gene expression by RNA sequencing, 14 d dosing; type: in vivo; conditions: 1-30 mg/kg PO, 2 wk, lean C57Bl6 mice, RNAseq
Procedure, shortened: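 Lean chow-fed C57Bl6 mice received FXR-agonist test compounds at 1, 3, 10 or 30 mg/kg PO QD for 14 d. Liver and ileum transcriptomes were profiled by RNA sequencing using stranded mRNA libraries on a NextSeq 500. Prototypic FXR target genes were analysed by two-way ANOVA with Bonferroni post-hoc test against untreated (dose 0) animals.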

[5] = system: ob/ob-NASH mice; assay: Liver histology; type: in vivo; conditions: 16 wk; for Collagen 1a1 (fibrosis) % fractional area, Before treatment / Galectin-3 (inflammation) % fractional area, Before treatment / Lipid (steatosis) % fractional area, Before treatment: baseline biopsy; for Collagen 1a1 (fibrosis) % fractional area, Before treatment / Galectin-3 (inflammation) % fractional area, Before treatment / Lipid (steatosis) % fractional area, Before treatment / Collagen 1a1 (fibrosis) % fractional area, After treatment / Galectin-3 (inflammation) % fractional area, After treatment / Lipid (steatosis) % fractional area, After treatment: mean ± SE
Procedure, shortened: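 Biopsy-confirmed ob/ob-NASH mice (AMLN diet; n = 11-12/group, stratified by Col1a1 fibrosis) were dosed orally with vehicle or test compound for 16 wk. Baseline biopsies and terminal left lateral lobe samples were fixed overnight in 4% PFA, paraffin-sectioned at 3 μm, and stained with HE, anti-Col1a1 and anti-galectin-3. Scoring was blinded. Immunoreactive area was expressed as % of parenchymal area after subtracting fat area from adjacent HE sections. Responders had ≥1-point change (χ2 test).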

[6] = 10 mg/kg, subjects achieving > 1 points improvement in score from baseline

CC[C@H]1[C@@H](O)C2[C@@H]3CC[C@H]([C@H](C)CCOS(=O)(=O)O)[C@@]3(C)CC[C@@H]2[C@@]2(C)CC[C@@H](O)C[C@@H]12 (some centres unmarked) [INT-767]
EC50 [1]: […] | EC50 [2]: […]

CC[C@H]1[C@@H](O)[C@@H]2[C@H](CC[C@]3(C)[C@@H]([C@H](C)CCC(=O)O)CC[C@@H]23)[C@@]2(C)CC[C@@H](O)C[C@@H]12 [OCA, obeticholic acid]
ileal drug concentration compared to the liver [3]: approximately two-fold | hepatic FXR target gene expression (BSEP, OST, CYP8b1, SHP) [4]: regulated hepatic FXR genes | ileal FXR target gene expression (SHP, FGF-15) [4]: more pronounced effects | Fibrosis stage: No improvement (number of mice) ([5]; 10 mg/kg): 10 | Fibrosis stage: With improvement (number of mice) ([5]; 10 mg/kg): 2 | NAS: No improvement (number of mice) ([5]; 10 mg/kg): 8 | NAS: With improvement (number of mice) ([5]; 10 mg/kg): 4 | Collagen 1a1 (fibrosis) % fractional area, Before treatment ([5]; 10 mg/kg): 0.9 ± 0.1 % fractional area | Galectin-3 (inflammation) % fractional area, Before treatment ([5]; 10 mg/kg): 5.5 ± 0.3 % fractional area | Lipid (steatosis) % fractional area, Before treatment ([5]; 10 mg/kg): 33.4 ± 0.8 % fractional area | Collagen 1a1 (fibrosis) % fractional area, After treatment ([5]; 10 mg/kg): 9.0 ± 0.6 ^a % fractional area | Galectin-3 (inflammation) % fractional area, After treatment ([5]; 10 mg/kg): 5.0 ± 0.2 ^a % fractional area | Lipid (steatosis) % fractional area, After treatment ([5]; 10 mg/kg): 31.8 ± 0.4 % fractional area | Fibrosis stage: % improving [5, 6]: 17% | NAS: % improving [5, 6]: 33% | Fibrosis stage: No improvement (number of mice) ([5]; 30 mg/kg): 7 | Fibrosis stage: With improvement (number of mice) ([5]; 30 mg/kg): 4 | NAS: No improvement (number of mice) ([5]; 30 mg/kg): 0 | NAS: With improvement (number of mice) ([5]; 30 mg/kg): 11 | Collagen 1a1 (fibrosis) % fractional area, Before treatment ([5]; 30 mg/kg): 1.2 ± 0.2 % fractional area | Galectin-3 (inflammation) % fractional area, Before treatment ([5]; 30 mg/kg): 5.5 ± 0.4 % fractional area | Lipid (steatosis) % fractional area, Before treatment ([5]; 30 mg/kg): 32.2 ± 1.1 % fractional area | Collagen 1a1 (fibrosis) % fractional area, After treatment ([5]; 30 mg/kg): 8.0 ± 0.7 ^a % fractional area | Galectin-3 (inflammation) % fractional area, After treatment ([5]; 30 mg/kg): 4.0 ± 0.4 ^a % fractional area | Lipid (steatosis) % fractional area, After treatment ([5]; 30 mg/kg): 22.7 ± 1.0 ^a % fractional area | NAS: % improving ([5]; 30 mg/kg, subjects achieving > 1 points improvement in score from baseline): 100% ^a

Reference: PMC5768938 (World Journal of Gastroenterology, 2018)
